Laboratory results as given in ChEMBL document CHEMBL4390663, “Cationic biaryl 1,2,3-triazolyl peptidomimetic amphiphiles: synthesis, antibacterial evaluation and preliminary mechanism of action studies” (Eur J Med Chem, 2019).
Values after ≈ are worked out from the molar mass of the structure shown.

Tests used:
Staphylococcus aureus [1] = experiment: Antimicrobial activity against methicillin-resistant Staphylococcus aureus ATCC 43300 incubated for 18 hrs by CLSI method; format: functional; details: ATCC 43300, 18 h
Staphylococcus aureus [2] = experiment: Antimicrobial activity against methicillin-resistant Staphylococcus aureus clinical isolate incubated for 18 hrs by CLSI method; format: functional
Staphylococcus aureus [3] = experiment: Antimicrobial activity against glycopeptide intermediate susceptible Staphylococcus aureus NRS17 incubated for 18 hrs by CLSI method; format: functional; details: NRS17, 18 h
Staphylococcus aureus [4] = experiment: Antimicrobial activity against glycopeptide intermediate susceptible/methicillin-resistant Staphylococcus aureus NRS1 incubated for 18 hrs by CLSI method; format: functional; details: NRS1, 18 h
Staphylococcus aureus [5] = experiment: Antimicrobial activity against methicillin-resistant Staphylococcus aureus clinical isolate with reduced daptomycin susceptibility incubated for 18 hrs by CLSI method; format: functional
Staphylococcus aureus [6] = experiment: Antimicrobial activity against vancomycin resistant Staphylococcus aureus NARSA VRS10 incubated for 18 hrs by CLSI method; format: functional; details: NARSA VRS10, 18 h
Streptococcus pneumoniae [7] = experiment: Antibacterial activity against MDR Streptococcus pneumoniae ATCC 700677 incubated for 18 hrs by CLSI method; format: functional; details: ATCC 700677, 18 h
Enterococcus faecalis [8] = experiment: Antimicrobial activity against vancomycin-resistant Enterococcus faecalis clinical isolate incubated for 18 hrs by CLSI method; format: functional
Clostridioides difficile [9] = experiment: Antibacterial activity against Clostridium difficile NSW132 RT027 incubated for 48 hrs by CLSI method; format: functional; details: NSW132 RT027, 48 h
Procedure, shortened: (§1)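 Broth microdilution per CLSI anaerobe method in pre-reduced (2-4 h) Brucella broth with haemin and vitamin K, 35 °C anaerobically for 48 h. Compounds from 5 mg/mL DMSO stocks, twofold dilutions in water mixed with double-strength broth; final 0.25–128 μg/mL. […] Triplicate; modal MIC read visually as lowest concentration inhibiting growth.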

Clostridioides difficile [10] = experiment: Antibacterial activity against Clostridium difficile ATCC 700057 incubated for 48 hrs by CLSI method; format: functional; details: ATCC 700057, 48 h; procedure, shortened: as §1
Streptococcus pneumoniae [11] = experiment: Antibacterial activity against Streptococcus pneumoniae ATCC 49619 incubated for 24 hrs by CLSI method; format: functional; details: ATCC 49619, 24 h
Procedure, shortened: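 CLSI broth microdilution in MHB with 2.5% lysed horse blood, 5% CO2, 35 °C, 24 h. Compounds from 5 mg/mL DMSO stocks diluted in water plus double-strength broth; final 0.25–128 μg/mL. […] Triplicate; modal MIC read visually as lowest growth-inhibiting concentration.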

Staphylococcus aureus [12] = experiment: Antimicrobial activity against Staphylococcus aureus ATCC 29213 incubated for 24 hrs by CLSI method; format: functional; details: ATCC 29213, 24 h
Procedure, shortened: (§2)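 Broth microdilution per CLSI aerobic guidance in Mueller Hinton broth, ambient air, 35 °C for 24 h. DMSO stocks were diluted in water, then serially diluted with double-strength broth inoculum added, for final 0.25–128 μg/mL. […] MIC was read visually as the lowest concentration inhibiting growth; the modal value of triplicates was recorded.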

Staphylococcus aureus [13] = experiment: Antibacterial activity against methicillin-resistant Staphylococcus aureus NCTC 10442 incubated for 24 hrs by CLSI method; format: functional; details: NCTC 10442, 24 h; procedure, shortened: as §2
Enterococcus faecalis [14] = experiment: Antibacterial activity against Enterococcus faecalis ATCC 29212 incubated for 24 hrs by CLSI method; format: functional; details: ATCC 29212, 24 h
Escherichia coli [15] = experiment: Antibacterial activity against Escherichia coli ATCC 25922 incubated for 18 hrs by CLSI method; format: functional
Procedure, shortened: (§3)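 Screen run by CO-ADD: mid-log cultures in cation-adjusted MHB, 5 × 10^5 CFU/mL, compounds at up to 32 μg/mL in 1:2 serial dilutions (8 steps), final DMSO ≤0.5%, duplicate. 37 °C for 18 h without shaking; OD600 read against media-only and untreated-bacteria references. MIC = lowest concentration giving ≥80% inhibition; colistin standard.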

Klebsiella pneumoniae = experiment: Antibacterial activity against Klebsiella pneumoniae 700603 incubated for 18 hrs by CLSI method; format: functional; procedure, shortened: as §3
Pseudomonas aeruginosa = experiment: Antimicrobial activity against Pseudomonas aeruginosa ATCC 27853 incubated for 18 hrs by CLSI method; format: functional; procedure, shortened: as §3
Staphylococcus aureus [16] = experiment: Antimicrobial activity against Staphylococcus aureus ATCC 43300 incubated for 18 hrs by CLSI method; format: functional; details: ATCC 43300, 18 h
[17] = Haemolytic activity in sheep erythrocytes at 50 ug/ml incubated for 2 hrs under shaking condition relative to control; format: ADME, cell-based, Ovis aries, Erythrocyte; details: read-out: Activity
Procedure, shortened: (§4)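 Compounds in PBS mixed with washed sheep erythrocytes (2% final) at 5 or 50 μg/mL, rocked 2 h at 37 °C, centrifuged; supernatant absorbance at 540 nm. PBS-only value subtracted, then expressed relative to water lysis (100%). Triplicate, means reported.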

Acinetobacter baumannii [18] = experiment: Antimicrobial activity against Acinetobacter baumannii ATCC 19606 incubated for 18 hrs by CLSI method; format: functional; procedure, shortened: as §3
[19] = Cytotoxicity against human HEK293 cells assessed as reduction in cell growth incubated for 20 hrs by resazurin dye-based fluorometric assay
Procedure, shortened: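 HEK293 cells, 5000 per well in DMEM + 10% FBS, exposed to compounds (top 32 μg/mL, 1:2 serial dilution ×8, ≤0.5% DMSO, duplicate) for 20 h at 37 °C, 5% CO2. Resazurin added (2.3 μg/mL final), 3 h further; fluorescence ex 560/em 590 nm. CC50 from sigmoidal dose-response fit against log concentration; tamoxifen standard.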

[20] = Haemolytic activity in sheep erythrocytes at 5 ug/ml incubated for 2 hrs under shaking condition relative to control; format: ADME, cell-based, Ovis aries, Erythrocyte; details: read-out: Activity; procedure, shortened: as §4
Staphylococcus aureus [21] = experiment: Induction of cytoplasmic membrane depolarization in Staphylococcus aureus ATCC 29213 at 32 ug/ml incubated for 30 mins by diSC35 staining based fluorescence assay relative to control; format: functional
Procedure, shortened: (§5)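 Mid-log cells (1.5 McFarland) loaded with 4 µM diSC3(5) in the dark at room temperature: S. aureus in PBS 30 min; E. coli in 5 mM HEPES/20 mM glucose pH 7.2 for 60 min, then 100 mM KCl and 0.5 mM EDTA. Baseline fluorescence (ex 620/em 670 nm) ~8 min, then compound added (final 32 µg/mL S. aureus, 64 µg/mL E. coli), tracked ~30 min.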

Escherichia coli [22] = experiment: Induction of cytoplasmic membrane depolarization in Escherichia coli NCTC 10418 at 64 ug/ml incubated for 30 mins by diSC35 staining based fluorescence assay relative to control; format: functional; procedure, shortened: as §5
Staphylococcus aureus [23] = experiment: Induction of plasma membrane permeabilization in Staphylococcus aureus ATCC 29213 at 32 ug/ml measured for 30 mins by propidium iodide staining based fluorescence assay relative to control; format: functional
Procedure, shortened: (§6)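 Mid-log cells (1.5 McFarland) with 4 µM propidium iodide, dark, room temperature: S. aureus in PBS 30 min; E. coli in 5 mM HEPES/20 mM glucose pH 7.2 for 60 min, then 100 mM KCl and 0.5 mM EDTA. Fluorescence (ex 544/em 615 nm) read ~8 min baseline, then ~30 min after compound at 32 µg/mL final.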

Escherichia coli [24] = experiment: Induction of plasma membrane permeabilization in Escherichia coli NCTC 10418 at 32 ug/ml measured for 30 mins by propidium iodide staining based fluorescence assay relative to control; format: functional; procedure, shortened: as §6
Staphylococcus aureus [25] = experiment: Bactericidal activity against exponential phase of Staphylococcus aureus ATCC 29213 assessed as reduction in bacterial count at 4 ug/ml measured at 2 hrs by time-kill kinetics assay; format: functional, organism-based
Escherichia coli [26] = experiment: Induction of plasma membrane permeabilization in Escherichia coli NCTC 10418 at 64 ug/ml measured for 30 mins by propidium iodide staining based fluorescence assay relative to control; format: functional, organism-based
Staphylococcus aureus [27] = experiment: Antimicrobial activity against methicillin-resistant Staphylococcus aureus incubated for 24 hrs by broth microdilution method; format: functional; procedure, shortened: as §2
Enterococcus faecalis [28] = experiment: Antimicrobial activity against vancomycin-resistant Enterococcus faecalis incubated for 24 hrs by broth microdilution method; format: functional
Clostridioides difficile [29] = experiment: Antimicrobial activity against Clostridium difficile incubated for 24 hrs by broth microdilution method; format: functional
Acinetobacter baumannii [30] = experiment: Antimicrobial activity against Acinetobacter baumannii incubated for 24 hrs by broth microdilution method; format: functional

Row | Compound | MIC (Staphylococcus aureus [1]) [µg/mL] | MIC (Staphylococcus aureus [2]) [µg/mL] | MIC (Staphylococcus aureus [3]) [µg/mL] | MIC (Staphylococcus aureus [4]) [µg/mL] | MIC (Staphylococcus aureus [5]) [µg/mL] | MIC (Staphylococcus aureus [6]) [µg/mL] | MIC (Streptococcus pneumoniae [7]) [µg/mL] | MIC (Enterococcus faecalis [8]) [µg/mL] | MIC (Clostridioides difficile [9]) [µg/mL] | MIC (Clostridioides difficile [10]) [µg/mL] | MIC (Streptococcus pneumoniae [11]) [µg/mL] | MIC (Staphylococcus aureus [12]) [µg/mL] | MIC (Staphylococcus aureus [13]) [µg/mL] | MIC (Enterococcus faecalis [14]) [µg/mL] | hemolysis at 2 h, 50 ug/ml [17] [%] | Activity (Escherichia coli [22]) | other results
1 | CCCCCCCCCC(=O)N[C@@H](Cc1c[nH]c2ccccc12)C(=O)N[C@H](CC(N)=O)C(=O)N[C@@H](CC(=O)O)C(=O)N[C@@H]1C(=O)NCC(=O)N[C@@H](CCCN)C(=O)N[C@@H](CC(=O)O)C(=O)N[C@H](C)C(=O)N[C@@H](CC(=O)O)C(=O)NCC(=O)N[C@H](CO)C(=O)N[C@@H]([C@H](C)CC(=O)O)C(=O)N[C@@H](CC(=O)c2ccccc2N)C(=O)O[C@@H]1C | 0.5 to 1 (≈ 0.309 to 0.617 µM) | 2 (≈ 1.23 µM) | 8 (≈ 4.94 µM) | 8 (≈ 4.94 µM) | 4 (≈ 2.47 µM) | 2 (≈ 1.23 µM) | 1 to 2 (≈ 0.617 to 1.23 µM) | 8 (≈ 4.94 µM) | – | – | – | – | – | – | – | – | –
2 | CC(C)CCOc1ccc2ccccc2c1-c1c(OCc2cn(C[C@@H](CCCCN)NC(=O)Cc3ccc4c(c3)OCO4)nn2)ccc2ccccc12.Cl | 8 | > 32 | 16 | 8 to 16 | 8 | 8 to 16 | 8 to 16 | 4 | 32 | 32 | 16 | 8 | 8 | 8 | – | – | –
3 | CC(C)CCOc1ccccc1-c1ccccc1OCc1cn(C[C@@H](CCCCN)NC(=O)[C@@H](CCCNC(=N)N)n2cc(CC3CCCCC3)nn2)nn1.Cl.Cl | – | – | – | – | – | – | – | – | 4 | 4 | 4 | 4 | 4 | 4 | 42.4 | 460 - 900% | MIC (Escherichia coli [15]; ATCC 25922, 18 h): 4 µg/mL; MIC (Klebsiella pneumoniae; Klebsiella pneumoniae, 700603, 18 h): 16 µg/mL; MIC (Pseudomonas aeruginosa; ATCC 27853, 18 h): 16 µg/mL; MIC (Staphylococcus aureus [16]): 2 µg/mL; MIC (Acinetobacter baumannii [18]; ATCC 19606 = CIP 70.34 = JCM 6841, 18 h): 8 µg/mL; CC50 at 20 h [19]: > 32 µg/mL; hemolysis at 2 h, 5 ug/ml [20]: 1.5%; Activity (Staphylococcus aureus [21]): 120 - 180%; Activity (Staphylococcus aureus [23]): 600%; Activity (Escherichia coli [24]): 25 - 40%
4 | COLISTIN | – | – | – | – | – | – | – | – | – | – | – | – | – | – | – | 400% | MIC (Escherichia coli [15]): 0.125 µg/mL; MIC (Klebsiella pneumoniae): 0.25 µg/mL; MIC (Pseudomonas aeruginosa): 0.25 µg/mL; MIC (Acinetobacter baumannii [18]; ATCC 19606 = CIP 70.34 = JCM 6841): 0.25 µg/mL; Activity (Staphylococcus aureus [25]): < 1000 CFU/mL; Activity (Escherichia coli [26]): 75%
5 | CC(C)CCOc1ccc2ccccc2c1-c1c(OCC(=O)N[C@H](CCCCN)C(=O)N[C@H](CCCNC(=N)N)Cn2cc(CC3CCCCC3)nn2)ccc2ccccc12.Cl.Cl | – | – | – | – | – | – | – | – | – | – | – | – | – | – | 78 | – | MIC (Staphylococcus aureus [27]): 2 µg/mL; MIC (Enterococcus faecalis [28]): 4 µg/mL; MIC (Clostridioides difficile [29]): 4 µg/mL; MIC (Acinetobacter baumannii [30]): 4 µg/mL
